{"source": "ChEMBL document CHEMBL1157359", "about": "“Binding of ceftobiprole and comparators to the penicillin-binding proteins of Escherichia coli, Pseudomonas aeruginosa, Staphylococcus aureus, and Streptococcus pneumoniae” (Antimicrob Agents Chemother, 2007)", "key": {"[1]": {"experiment": "Inhibition of bocillin FL binding to penicillin-susceptible Streptococcus pneumoniae OC 8865 penicillin-binding protein 2a", "how_it_was_run": "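S. pneumoniae OC 8865 PBPs assayed in whole cells; drug competition followed by Bocillin FL labeling and imaging of labeled PBPs. IC50 is 50% inhibition of Bocillin FL binding compared with a no-drug control.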"}, "Escherichia coli": {"test_system": "Escherichia coli", "experiment": "Antibacterial activity against Escherichia coli MC4100 by CLSI method", "format": "functional"}, "[2]": {"experiment": "Inhibition of bocillin FL binding to Escherichia coli MC4100 penicillin-binding protein 6", "how_it_was_run": "(§1)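 Isolated E. coli MC4100 PBPs were competed with 10 drug concentrations from 0.016 μg/ml to 8 μg/ml, then labeled with Bocillin FL. Fluorescent PBP bands were imaged. IC50 is the concentration giving 50% inhibition of Bocillin FL binding to each PBP relative to a no-drug control.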"}, "[3]": {"experiment": "Inhibition of bocillin FL binding to Escherichia coli MC4100 penicillin-binding protein 5", "how_it_was_run": "as §1"}, "[4]": {"experiment": "Inhibition of bocillin FL binding to Escherichia coli MC4100 penicillin-binding protein 4", "how_it_was_run": "as §1"}, "[5]": {"experiment": "Inhibition of bocillin FL binding to Escherichia coli MC4100 penicillin-binding protein 3", "how_it_was_run": "as §1"}, "[6]": {"biological_target": "T1, Cell shape peptidoglycan synthetase penicillin-binding protein 2 (Escherichia coli, UniProt Q2TL65)", "T1 sequence (Q2TL65 whole entry)": "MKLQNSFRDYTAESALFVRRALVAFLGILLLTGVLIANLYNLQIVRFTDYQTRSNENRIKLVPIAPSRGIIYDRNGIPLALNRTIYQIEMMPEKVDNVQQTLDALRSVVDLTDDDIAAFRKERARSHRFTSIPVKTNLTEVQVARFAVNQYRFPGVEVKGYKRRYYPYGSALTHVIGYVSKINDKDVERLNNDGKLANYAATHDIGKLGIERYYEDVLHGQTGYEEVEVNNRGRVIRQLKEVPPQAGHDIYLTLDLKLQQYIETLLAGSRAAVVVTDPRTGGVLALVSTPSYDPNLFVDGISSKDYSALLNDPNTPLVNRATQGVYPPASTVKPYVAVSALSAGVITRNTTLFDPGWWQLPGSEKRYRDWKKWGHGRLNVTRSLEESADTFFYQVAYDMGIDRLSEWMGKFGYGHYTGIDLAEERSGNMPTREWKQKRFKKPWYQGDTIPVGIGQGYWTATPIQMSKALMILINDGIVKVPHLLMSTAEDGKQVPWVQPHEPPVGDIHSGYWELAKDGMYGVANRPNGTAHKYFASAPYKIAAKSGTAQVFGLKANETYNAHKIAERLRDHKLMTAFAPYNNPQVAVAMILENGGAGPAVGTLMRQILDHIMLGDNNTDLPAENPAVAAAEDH", "experiment": "Inhibition of bocillin FL binding to Escherichia coli MC4100 penicillin-binding protein 2", "how_it_was_run": "(§2)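 Isolated E. coli MC4100 PBPs; competition with drug at 10 concentrations, 0.016 μg/ml to 8 μg/ml, then Bocillin FL labeling. Gel bands visualized by imaging. IC50 is the concentration giving 50% inhibition of Bocillin FL binding relative to a no-drug control.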"}, "[7]": {"experiment": "Inhibition of bocillin FL binding to Escherichia coli MC4100 penicillin-binding protein 1b", "how_it_was_run": "as §1"}, "[8]": {"experiment": "Inhibition of bocillin FL binding to Escherichia coli MC4100 penicillin-binding protein 1a", "how_it_was_run": "as §2"}, "MecA": {"biological_target": "T2, MecA (Staphylococcus aureus, UniProt Q7DHH4)", "T2 sequence (Q7DHH4 whole entry)": "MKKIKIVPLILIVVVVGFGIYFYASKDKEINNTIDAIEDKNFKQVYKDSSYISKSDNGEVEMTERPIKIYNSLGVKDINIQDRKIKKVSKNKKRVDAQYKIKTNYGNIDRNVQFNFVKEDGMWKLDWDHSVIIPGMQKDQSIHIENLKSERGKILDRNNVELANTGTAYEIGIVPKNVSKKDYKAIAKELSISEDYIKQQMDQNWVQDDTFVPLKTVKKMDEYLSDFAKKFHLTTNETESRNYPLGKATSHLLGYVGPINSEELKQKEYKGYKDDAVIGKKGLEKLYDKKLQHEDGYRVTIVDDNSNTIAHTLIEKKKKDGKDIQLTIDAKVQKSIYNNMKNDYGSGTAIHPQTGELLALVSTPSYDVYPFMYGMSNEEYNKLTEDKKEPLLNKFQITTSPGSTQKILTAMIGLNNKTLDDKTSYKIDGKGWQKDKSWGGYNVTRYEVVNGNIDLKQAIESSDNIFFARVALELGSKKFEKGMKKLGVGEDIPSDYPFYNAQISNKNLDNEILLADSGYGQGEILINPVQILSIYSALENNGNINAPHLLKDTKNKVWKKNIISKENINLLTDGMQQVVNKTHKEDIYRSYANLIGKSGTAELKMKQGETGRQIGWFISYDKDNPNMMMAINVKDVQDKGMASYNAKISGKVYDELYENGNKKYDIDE", "experiment": "Inhibition of bocillin FL binding to methicillin-resistant Staphylococcus aureus OC 3726 penicillin-binding protein 2a", "how_it_was_run": "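OC 3726 membranes were first preincubated with 1 mg/ml clavulanic acid to saturate all PBPs except PBP2a. Drug was then added (0.16 μg/ml to 50 μg/ml), followed by Bocillin FL labeling and fluorescence imaging. IC50 is 50% inhibition of PBP2a labeling compared with the no-drug (0 μg/ml) sample.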"}, "Staphylococcus aureus": {"test_system": "Staphylococcus aureus", "experiment": "Antibacterial activity against methicillin-resistant Staphylococcus aureus OC 3726 by CLSI method", "format": "functional"}, "[9]": {"biological_target": "T3, Penicillin-binding protein 2 (Pseudomonas aeruginosa, UniProt Q9X6V3)", "T3 sequence (Q9X6V3 whole entry)": "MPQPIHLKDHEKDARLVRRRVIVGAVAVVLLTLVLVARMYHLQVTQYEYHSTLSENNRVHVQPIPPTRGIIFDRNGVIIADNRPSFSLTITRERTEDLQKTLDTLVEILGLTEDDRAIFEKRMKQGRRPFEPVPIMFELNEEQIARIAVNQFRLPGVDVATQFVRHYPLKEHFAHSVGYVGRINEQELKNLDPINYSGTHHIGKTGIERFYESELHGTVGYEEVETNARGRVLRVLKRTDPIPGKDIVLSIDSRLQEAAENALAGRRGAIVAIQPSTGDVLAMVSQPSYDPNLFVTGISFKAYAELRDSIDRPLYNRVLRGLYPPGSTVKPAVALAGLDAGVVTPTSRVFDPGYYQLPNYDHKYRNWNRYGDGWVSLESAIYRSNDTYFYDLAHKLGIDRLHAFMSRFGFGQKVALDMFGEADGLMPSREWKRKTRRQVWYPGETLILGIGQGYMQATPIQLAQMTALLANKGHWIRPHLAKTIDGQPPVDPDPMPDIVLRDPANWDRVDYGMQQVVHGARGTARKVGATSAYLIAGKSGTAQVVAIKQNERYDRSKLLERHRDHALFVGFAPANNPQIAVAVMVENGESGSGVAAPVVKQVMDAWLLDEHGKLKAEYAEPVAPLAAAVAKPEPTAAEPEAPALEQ", "experiment": "Inhibition of bocillin FL binding to Pseudomonas aeruginosa PAO1 penicillin-binding protein 2", "how_it_was_run": "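Isolated P. aeruginosa PAO1 PBPs; drug added at 10 concentrations, 0.06 μg/ml to 32 μg/ml, before Bocillin FL labeling. Labeled PBPs imaged. IC50 is the drug level cutting Bocillin FL binding by 50% versus a no-drug sample.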"}}}
{"smiles": "CO/N=C(\\C(=O)N[C@@H]1C(=O)N2C(C(=O)O)=C(CSc3nc(=O)c(O)nn3C)CS[C@H]12)c1csc(N)n1", "note": "(stereo in doubt) [CEFTRIAXONE]", "values": [{"measurement": "IC50", "setting": "[1]", "result": 0.1, "unit": "mg/L"}, {"measurement": "MIC", "setting": "Escherichia coli", "result": 0.06, "unit": "mg/L"}, {"measurement": "IC50", "setting": "[2]", "result": "> 8", "unit": "mg/L"}, {"measurement": "IC50", "setting": "[3]", "result": 6, "unit": "mg/L"}, {"measurement": "IC50", "setting": "[4]", "result": 0.4, "unit": "mg/L"}, {"measurement": "IC50", "setting": "[5]", "result": "< 0.01", "unit": "mg/L"}, {"measurement": "IC50", "setting": "[6]", "result": 0.361, "unit": "µM"}, {"measurement": "IC50", "setting": "[7]", "result": 0.5, "unit": "mg/L"}, {"measurement": "IC50", "setting": "[8]", "result": 0.2, "unit": "mg/L"}, {"measurement": "IC50", "setting": "MecA", "result": "> 90.2", "unit": "µM"}, {"measurement": "MIC", "setting": "Staphylococcus aureus", "result": "> 64", "unit": "mg/L"}]}
{"smiles": "CC(C)(O/N=C(\\C(=O)N[C@@H]1C(=O)N2C(C(=O)[O-])=C(C[n+]3ccccc3)CS[C@H]12)c1csc(N)n1)C(=O)O", "note": "[CEFTAZIDIME]", "values": [{"measurement": "MIC", "setting": "Escherichia coli", "result": 0.12, "unit": "mg/L"}, {"measurement": "IC50", "setting": "[2]", "result": "> 4", "unit": "mg/L"}, {"measurement": "IC50", "setting": "[3]", "result": "> 4", "unit": "mg/L"}, {"measurement": "IC50", "setting": "[4]", "result": "> 4", "unit": "mg/L"}, {"measurement": "IC50", "setting": "[5]", "result": 0.07, "unit": "mg/L"}, {"measurement": "IC50", "setting": "[6]", "result": 7.32, "unit": "µM"}, {"measurement": "IC50", "setting": "[7]", "result": 1.1, "unit": "mg/L"}, {"measurement": "IC50", "setting": "[8]", "result": 1.1, "unit": "mg/L"}, {"measurement": "IC50", "setting": "[9]", "result": "> 58.5", "unit": "µM"}, {"measurement": "IC50", "setting": "MecA", "result": "> 91.5", "unit": "µM"}, {"measurement": "MIC", "setting": "Staphylococcus aureus", "result": "> 128", "unit": "mg/L"}]}
{"smiles": "Nc1nc(/C(=N/O)C(=O)N[C@@H]2C(=O)N3C(C(=O)O)=C(/C=C4\\CCN([C@@H]5CCNC5)C4=O)CS[C@H]23)ns1", "note": "[CEFTOBIPROLE]", "values": [{"measurement": "IC50", "setting": "[1]", "result": 0.03, "unit": "mg/L"}, {"measurement": "MIC", "setting": "Escherichia coli", "result": 0.03, "unit": "mg/L"}, {"measurement": "IC50", "setting": "[2]", "result": 3, "unit": "mg/L"}, {"measurement": "IC50", "setting": "[3]", "result": "> 8", "unit": "mg/L"}, {"measurement": "IC50", "setting": "[4]", "result": 0.5, "unit": "mg/L"}, {"measurement": "IC50", "setting": "[5]", "result": 0.2, "unit": "mg/L"}, {"measurement": "IC50", "setting": "[6]", "result": 0.374, "unit": "µM"}, {"measurement": "IC50", "setting": "[7]", "result": 8, "unit": "mg/L"}, {"measurement": "IC50", "setting": "[8]", "result": 0.3, "unit": "mg/L"}, {"measurement": "IC50", "setting": "[9]", "result": 5.61, "unit": "µM"}, {"measurement": "IC50", "setting": "MecA", "result": 1.68, "unit": "µM"}, {"measurement": "MIC", "setting": "Staphylococcus aureus", "result": 2, "unit": "mg/L"}]}
